{"data": "Measured values from different studies", "target": "Serine/threonine-protein kinase Nek1 (NEK1, Homo sapiens, UniProt Q96PY6)", "Residues used in one study (Q96PY6 1-1258)": "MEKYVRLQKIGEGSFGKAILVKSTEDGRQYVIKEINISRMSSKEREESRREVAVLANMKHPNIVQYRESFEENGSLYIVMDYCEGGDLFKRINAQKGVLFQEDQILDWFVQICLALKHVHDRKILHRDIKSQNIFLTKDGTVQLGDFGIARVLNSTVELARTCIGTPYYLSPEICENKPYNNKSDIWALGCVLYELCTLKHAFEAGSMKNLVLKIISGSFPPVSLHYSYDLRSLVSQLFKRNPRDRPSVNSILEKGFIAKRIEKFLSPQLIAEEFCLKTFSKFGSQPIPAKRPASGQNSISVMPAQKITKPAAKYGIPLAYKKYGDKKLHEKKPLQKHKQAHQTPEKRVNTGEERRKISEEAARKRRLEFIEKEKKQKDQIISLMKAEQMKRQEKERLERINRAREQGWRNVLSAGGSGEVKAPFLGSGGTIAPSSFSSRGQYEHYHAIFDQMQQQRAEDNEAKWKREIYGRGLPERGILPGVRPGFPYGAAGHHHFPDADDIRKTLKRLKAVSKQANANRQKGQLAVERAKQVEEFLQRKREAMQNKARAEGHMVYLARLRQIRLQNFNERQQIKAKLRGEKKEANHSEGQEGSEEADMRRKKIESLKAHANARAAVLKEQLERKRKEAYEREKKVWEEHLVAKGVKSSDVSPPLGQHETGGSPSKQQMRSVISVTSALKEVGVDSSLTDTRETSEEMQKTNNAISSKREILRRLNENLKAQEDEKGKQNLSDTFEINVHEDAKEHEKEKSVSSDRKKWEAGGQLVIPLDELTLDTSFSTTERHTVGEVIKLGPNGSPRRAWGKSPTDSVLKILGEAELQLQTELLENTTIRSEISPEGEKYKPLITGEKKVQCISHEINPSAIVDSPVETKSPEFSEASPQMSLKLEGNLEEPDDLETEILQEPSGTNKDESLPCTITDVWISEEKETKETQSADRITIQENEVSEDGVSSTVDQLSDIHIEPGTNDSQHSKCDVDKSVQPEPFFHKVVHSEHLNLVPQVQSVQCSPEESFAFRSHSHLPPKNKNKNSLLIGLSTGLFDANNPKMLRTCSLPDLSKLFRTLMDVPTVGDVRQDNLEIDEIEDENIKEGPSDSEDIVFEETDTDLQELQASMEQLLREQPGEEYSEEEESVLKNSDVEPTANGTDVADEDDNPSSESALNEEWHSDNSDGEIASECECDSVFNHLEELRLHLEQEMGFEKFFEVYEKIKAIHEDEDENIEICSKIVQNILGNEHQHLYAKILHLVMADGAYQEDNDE", "note": "Each line is one published result; the experiments were not run side by side."}
{"SMILES": "CCC(=O)N[C@H]1CC[C@@H](C(=O)N(C)c2ccc(-c3nc4ccccc4o3)cc2)C1", "assay": "cell-free assay, competition with immobilised ligand", "setting": "1 µM", "remaining binding [%]": 100}
{"SMILES": "FC(F)(F)Oc1cccc(-c2cnc3ccc(-c4ccncc4)nn23)c1", "assay": "cell-free assay, competition with immobilised ligand", "setting": "5 µM", "remaining binding [%]": 78}
{"SMILES": "Cn1nc(C(=O)NCc2ccc(C(=O)O)cc2)cc1-c1ccc2[nH]ccc2c1", "assay": "cell-free assay, competition with immobilised ligand", "setting": "0.1 µM", "remaining binding [%]": 100}
{"SMILES": "COc1cnc(Nc2cccc(S(N)(=O)=O)c2)nc1N1CCN(c2ccccc2)CC1", "assay": "binding, competition with immobilised ligand", "setting": "1 µM", "remaining binding [%]": 92}
{"SMILES": "O=C(c1ccc(Nc2ncc(Cl)c(-c3ccc(Cl)s3)n2)cc1)N1CCC(N2CCCC2)CC1", "assay": "binding, competition with immobilised ligand", "setting": "1 µM", "remaining binding [%]": 23}
{"SMILES": "O=C(NCC1CCOCC1)c1n[nH]cc1NC(=O)c1c(F)cccc1F", "assay": "binding, competition with immobilised ligand", "setting": "1 µM", "remaining binding [%]": 100}
{"SMILES": "COc1ccnn2ncc(-c3ccnc(N(C)C)n3)c12", "assay": "binding", "setting": "1 µM", "remaining binding [%]": 100}
{"SMILES": "O=C(NCc1ncc(C(F)(F)F)cc1Cl)c1ccc2c(c1)C1(CCS(=O)(=O)CC1)[C@H](C1CC1)N2S(=O)(=O)c1ccc(F)cc1", "assay": "cell-free assay, competition with immobilised ligand", "setting": "1 µM", "remaining binding [%]": 100}
{"SMILES": "COc1cnc(Nc2cccc(S(N)(=O)=O)c2)nc1N1CCN(c2ccccc2)C(=O)C1", "assay": "binding, competition with immobilised ligand", "setting": "1 µM", "remaining binding [%]": 100}
{"SMILES": "O=C(c1ccc(Nc2nccc(-c3cc4ccccc4s3)n2)cc1)N1CCC(N2CCCC2)CC1", "assay": "binding, competition with immobilised ligand", "setting": "1 µM", "remaining binding [%]": 31}
{"SMILES": "CN(c1nccc(-c2cnn3ncccc23)n1)C1CC1", "assay": "binding", "setting": "1 µM", "remaining binding [%]": 100}
{"SMILES": "Nc1cnc(N2CCc3cc(S(=O)(=O)Nc4c(F)cc(Cl)cc4F)cc(N4CCCC4=O)c32)nc1", "assay": "binding, competition with immobilised ligand", "setting": "1 µM", "remaining binding [%]": 46}
{"SMILES": "F[C@@H]1CCN(c2nccc(-c3cnn4ncccc34)n2)C1", "assay": "binding", "setting": "1 µM", "remaining binding [%]": 100}
{"SMILES": "NS(=O)(=O)c1cc(NC(=O)C2(c3ccccc3Cl)CC2)ccc1Oc1cccc(Cl)c1", "assay": "cell-free assay, competition with immobilised ligand", "setting": "1 µM", "remaining binding [%]": 100}
{"SMILES": "N[C@@H]1CCN(c2nccc(-c3cnn4ncccc34)n2)C1", "assay": "binding", "setting": "1 µM", "remaining binding [%]": 100}
{"SMILES": "CS(=O)(=O)NCC[C@H](NC(=O)c1cncc2c1cnn2-c1ccc(F)cc1)c1ccnc(S(C)(=O)=O)c1", "assay": "cell-free assay, competition with immobilised ligand", "setting": "1 µM", "remaining binding [%]": 45}
{"SMILES": "CC1CCCN1c1nccc(-c2cnn3ncccc23)n1 (stereo not shown)", "assay": "binding", "setting": "1 µM", "remaining binding [%]": 100}
{"SMILES": "CNC(=O)Nc1ccc2c(c1)CC[C@@]21OC(=O)N(CC(=O)N(Cc2ccc(F)cc2)[C@@H](C)C(F)(F)F)C1=O", "assay": "cell-free assay, competition with immobilised ligand", "setting": "1 µM", "remaining binding [%]": 100}
{"SMILES": "c1cncc(-c2cccc(Nc3nccc(NC4CCCCC4)n3)c2)c1", "assay": "binding, competition with immobilised ligand", "setting": "10 µM", "remaining binding [%]": 91}
{"SMILES": "C[C@@H]1CCN(c2nccc(-c3cnn4ncccc34)n2)C1", "assay": "binding", "setting": "1 µM", "remaining binding [%]": 100}
{"SMILES": "Cc1cnc(Nc2ccc(C(=O)N3CCC(N4CCCC4)CC3)cc2)nc1-c1cc2ccccc2s1", "assay": "binding, competition with immobilised ligand", "setting": "1 µM", "remaining binding [%]": 18}
{"SMILES": "C=CC(=O)N1CCC(C(=O)NCC(=O)N2CCN(c3nc(-c4cnc(N)nc4C(F)F)nc(N4CCOCC4)n3)CC2)CC1", "assay": "binding, competition with immobilised ligand", "setting": "1 µM", "remaining binding [%]": 96}
